Reference: ChEMBL document CHEMBL4390663, “Cationic biaryl 1,2,3-triazolyl peptidomimetic amphiphiles: synthesis, antibacterial evaluation and preliminary mechanism of action studies” (Eur J Med Chem, 2019)

Legend:
Staphylococcus aureus [1] = experiment: Antimicrobial activity against methicillin-resistant Staphylococcus aureus clinical isolate incubated for 18 hrs by CLSI method; type: functional
Staphylococcus aureus [2] = experiment: Antimicrobial activity against vancomycin resistant Staphylococcus aureus NARSA VRS10 incubated for 18 hrs by CLSI method; type: functional; details: NARSA VRS10, 18 h
Staphylococcus aureus [3] = experiment: Antimicrobial activity against methicillin-resistant Staphylococcus aureus clinical isolate with reduced daptomycin susceptibility incubated for 18 hrs by CLSI method; type: functional
Clostridioides difficile [4] = experiment: Antibacterial activity against Clostridium difficile NSW132 RT027 incubated for 48 hrs by CLSI method; type: functional; details: NSW132 RT027, 48 h
Outline: (§1)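 Broth microdilution per CLSI anaerobe method in pre-reduced (2-4 h) Brucella broth with haemin and vitamin K, 35 °C anaerobically for 48 h. Compounds from 5 mg/mL DMSO stocks, twofold dilutions in water mixed with double-strength broth; final 0.25–128 μg/mL. […] Triplicate; modal MIC read visually as lowest concentration inhibiting growth.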

Streptococcus pneumoniae [5] = experiment: Antibacterial activity against MDR Streptococcus pneumoniae ATCC 700677 incubated for 18 hrs by CLSI method; type: functional; details: ATCC 700677, 18 h
Enterococcus faecalis [6] = experiment: Antibacterial activity against Enterococcus faecalis ATCC 29212 incubated for 24 hrs by CLSI method; type: functional; details: ATCC 29212, 24 h
Enterococcus faecalis [7] = experiment: Antimicrobial activity against vancomycin-resistant Enterococcus faecalis clinical isolate incubated for 18 hrs by CLSI method; type: functional
Staphylococcus aureus [8] = experiment: Antimicrobial activity against glycopeptide intermediate susceptible Staphylococcus aureus NRS17 incubated for 18 hrs by CLSI method; type: functional; details: NRS17, 18 h
Staphylococcus aureus [9] = experiment: Antimicrobial activity against methicillin-resistant Staphylococcus aureus ATCC 43300 incubated for 18 hrs by CLSI method; type: functional; details: ATCC 43300, 18 h
Staphylococcus aureus [10] = experiment: Antimicrobial activity against glycopeptide intermediate susceptible/methicillin-resistant Staphylococcus aureus NRS1 incubated for 18 hrs by CLSI method; type: functional; details: NRS1, 18 h
Staphylococcus aureus [11] = experiment: Antibacterial activity against methicillin-resistant Staphylococcus aureus NCTC 10442 incubated for 24 hrs by CLSI method; type: functional; details: NCTC 10442, 24 h
Outline: (§2)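 Broth microdilution per CLSI aerobic guidance in Mueller Hinton broth, ambient air, 35 °C for 24 h. DMSO stocks were diluted in water, then serially diluted with double-strength broth inoculum added, for final 0.25–128 μg/mL. […] MIC was read visually as the lowest concentration inhibiting growth; the modal value of triplicates was recorded.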

Staphylococcus aureus [12] = experiment: Antimicrobial activity against Staphylococcus aureus ATCC 29213 incubated for 24 hrs by CLSI method; type: functional; details: ATCC 29213, 24 h; outline: as §2
Streptococcus pneumoniae [13] = experiment: Antibacterial activity against Streptococcus pneumoniae ATCC 49619 incubated for 24 hrs by CLSI method; type: functional; details: ATCC 49619, 24 h
Outline: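 CLSI broth microdilution in MHB with 2.5% lysed horse blood, 5% CO2, 35 °C, 24 h. Compounds from 5 mg/mL DMSO stocks diluted in water plus double-strength broth; final 0.25–128 μg/mL. […] Triplicate; modal MIC read visually as lowest growth-inhibiting concentration.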

Clostridioides difficile [14] = experiment: Antibacterial activity against Clostridium difficile ATCC 700057 incubated for 48 hrs by CLSI method; type: functional; details: ATCC 700057, 48 h; outline: as §1
[15] = Haemolytic activity in sheep erythrocytes at 5 ug/ml incubated for 2 hrs under shaking condition relative to control; type: ADME, cell-based, Ovis aries, Erythrocyte; details: read-out: Activity
Outline: (§3)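 Compounds in PBS mixed with washed sheep erythrocytes (2% final) at 5 or 50 μg/mL, rocked 2 h at 37 °C, centrifuged; supernatant absorbance at 540 nm. PBS-only value subtracted, then expressed relative to water lysis (100%). Triplicate, means reported.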

Staphylococcus aureus [16] = experiment: Antimicrobial activity against Staphylococcus aureus ATCC 43300 incubated for 18 hrs by CLSI method; type: functional; details: ATCC 43300, 18 h
Staphylococcus aureus [17] = experiment: Induction of cytoplasmic membrane depolarization in Staphylococcus aureus ATCC 29213 at 32 ug/ml incubated for 30 mins by diSC35 staining based fluorescence assay relative to control; type: functional
Outline: (§4)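 Mid-log cells (1.5 McFarland) loaded with 4 µM diSC3(5) in the dark at room temperature: S. aureus in PBS 30 min; E. coli in 5 mM HEPES/20 mM glucose pH 7.2 for 60 min, then 100 mM KCl and 0.5 mM EDTA. Baseline fluorescence (ex 620/em 670 nm) ~8 min, then compound added (final 32 µg/mL S. aureus, 64 µg/mL E. coli), tracked ~30 min.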

Pseudomonas aeruginosa = experiment: Antimicrobial activity against Pseudomonas aeruginosa ATCC 27853 incubated for 18 hrs by CLSI method; type: functional; details: ATCC 27853, 18 h
Outline: (§5)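 Screen run by CO-ADD: mid-log cultures in cation-adjusted MHB, 5 × 10^5 CFU/mL, compounds at up to 32 μg/mL in 1:2 serial dilutions (8 steps), final DMSO ≤0.5%, duplicate. 37 °C for 18 h without shaking; OD600 read against media-only and untreated-bacteria references. MIC = lowest concentration giving ≥80% inhibition; colistin standard.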

Escherichia coli [18] = experiment: Induction of plasma membrane permeabilization in Escherichia coli NCTC 10418 at 32 ug/ml measured for 30 mins by propidium iodide staining based fluorescence assay relative to control; type: functional
Outline: (§6)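 Mid-log cells (1.5 McFarland) with 4 µM propidium iodide, dark, room temperature: S. aureus in PBS 30 min; E. coli in 5 mM HEPES/20 mM glucose pH 7.2 for 60 min, then 100 mM KCl and 0.5 mM EDTA. Fluorescence (ex 544/em 615 nm) read ~8 min baseline, then ~30 min after compound at 32 µg/mL final.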

[19] = Haemolytic activity in sheep erythrocytes at 50 ug/ml incubated for 2 hrs under shaking condition relative to control; type: ADME, cell-based, Ovis aries, Erythrocyte; details: read-out: Activity; outline: as §3
Acinetobacter baumannii = experiment: Antimicrobial activity against Acinetobacter baumannii ATCC 19606 incubated for 18 hrs by CLSI method; type: functional; details: ATCC 19606 = CIP 70.34 = JCM 6841, 18 h; outline: as §5
Staphylococcus aureus [20] = experiment: Induction of plasma membrane permeabilization in Staphylococcus aureus ATCC 29213 at 32 ug/ml measured for 30 mins by propidium iodide staining based fluorescence assay relative to control; type: functional; outline: as §6
Escherichia coli [21] = experiment: Antibacterial activity against Escherichia coli ATCC 25922 incubated for 18 hrs by CLSI method; type: functional; details: ATCC 25922, 18 h; outline: as §5
[22] = Cytotoxicity against human HEK293 cells assessed as reduction in cell growth incubated for 20 hrs by resazurin dye-based fluorometric assay
Outline: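 HEK293 cells, 5000 per well in DMEM + 10% FBS, exposed to compounds (top 32 μg/mL, 1:2 serial dilution ×8, ≤0.5% DMSO, duplicate) for 20 h at 37 °C, 5% CO2. Resazurin added (2.3 μg/mL final), 3 h further; fluorescence ex 560/em 590 nm. CC50 from sigmoidal dose-response fit against log concentration; tamoxifen standard.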

Klebsiella pneumoniae = experiment: Antibacterial activity against Klebsiella pneumoniae 700603 incubated for 18 hrs by CLSI method; type: functional; details: Klebsiella pneumoniae, 700603, 18 h; outline: as §5
Escherichia coli [23] = experiment: Induction of cytoplasmic membrane depolarization in Escherichia coli NCTC 10418 at 64 ug/ml incubated for 30 mins by diSC35 staining based fluorescence assay relative to control; type: functional; outline: as §4
Staphylococcus aureus [24] = experiment: Bactericidal activity against exponential phase of Staphylococcus aureus ATCC 29213 assessed as reduction in bacterial count at 64 ug/ml measured at 2 hrs by time-kill kinetics assay; type: functional
Escherichia coli [25] = experiment: Bactericidal activity against exponential phase of Escherichia coli NCTC 10418 assessed as reduction in bacterial count at 64 ug/ml measured at <= 120 mins by time-kill kinetics assay relative to control; type: functional
Staphylococcus aureus [26] = experiment: Bactericidal activity against exponential phase of Staphylococcus aureus ATCC 29213 assessed as reduction in bacterial count at 64 ug/ml measured at <= 30 mins by time-kill kinetics assay relative to control; type: functional

Compound	MIC (Staphylococcus aureus [1]) [µg/mL]	MIC (Staphylococcus aureus [2]) [µg/mL]	MIC (Staphylococcus aureus [3]) [µg/mL]	MIC (Clostridioides difficile [4]) [µg/mL]	MIC (Streptococcus pneumoniae [5]) [µg/mL]	MIC (Enterococcus faecalis [6]) [µg/mL]	MIC (Enterococcus faecalis [7]) [µg/mL]	MIC (Staphylococcus aureus [8]) [µg/mL]	MIC (Staphylococcus aureus [9]) [µg/mL]	MIC (Staphylococcus aureus [10]) [µg/mL]	MIC (Staphylococcus aureus [11]) [µg/mL]	MIC (Staphylococcus aureus [12]) [µg/mL]	MIC (Streptococcus pneumoniae [13]) [µg/mL]	MIC (Clostridioides difficile [14]) [µg/mL]	hemolysis at 2 h, 5 ug/ml [15] [%]	MIC (Staphylococcus aureus [16]) [µg/mL]	Activity (Staphylococcus aureus [17])	MIC (Pseudomonas aeruginosa) [µg/mL]	Activity (Escherichia coli [18])	hemolysis at 2 h, 50 ug/ml [19] [%]	other results
CC(C)CCOc1ccc2ccccc2c1-c1c(OCc2cn(C[C@@H](CCCCN)NC(=O)Cc3ccc4c(c3)OCO4)nn2)ccc2ccccc12.Cl	> 32	8 to 16	8	32	8 to 16	8	4	16	8	8 to 16	8	8	16	32							
CC(C)CCOc1ccccc1-c1ccccc1OCc1cn(C[C@@H](CCCCN)NC(=O)[C@@H](CCCNC(=N)N)n2cc(CC3CCCCC3)nn2)nn1.Cl.Cl				4		4					4	4	4	4	1.5	2	120 - 180%	16	25 - 40%	42.4	MIC (Acinetobacter baumannii): 8 µg/mL; Activity (Staphylococcus aureus [20]): 600%; MIC (Escherichia coli [21]): 4 µg/mL; CC50 at 20 h [22]: > 32 µg/mL; MIC (Klebsiella pneumoniae): 16 µg/mL; Activity (Escherichia coli [23]): 460 - 900%
CC(C)CCOc1ccc2ccccc2c1-c1c(OCc2cn(C[C@@H](CCCCN)NC(=O)[C@@H](CCCNC(=N)N)NC(=O)CCc3ccccc3)nn2)ccc2ccccc12.Cl.Cl	4	2	2 to 4	32	1 to 2	4	2	2	1 to 2	2 to 4	4	4	4	16	1.1	2	120 - 180%	16	25 - 40%	94.2	Activity (Staphylococcus aureus [24]): < 1000 CFU/mL; Activity (Escherichia coli [25]): >=3 log10CFU/ml; Activity (Staphylococcus aureus [26]): >=3 log10CFU/ml; MIC (Acinetobacter baumannii): 32 µg/mL; Activity (Staphylococcus aureus [20]): 600%; MIC (Escherichia coli [21]): 8 µg/mL; CC50 at 20 h [22]: 27.4 µg/mL; MIC (Klebsiella pneumoniae): 32 µg/mL; Activity (Escherichia coli [23]): 460 - 900%
